Eleven molecules from ChEMBL document CHEMBL3853309, “Lovastatin Analogues from the Soil-Derived Fungus Aspergillus sclerotiorum PSU-RSPG178” (J Nat Prod, 2016) can be followed below.

Calls of active or inactive are those of the source. No cut-off for these calls is given here.

One series relates to Plasmodium falciparum. As to the kind of experiment: Antimalarial activity against multi-drug-resistant Plasmodium falciparum K1 by microculture radioisotope technique. The format is functional. An outline of the steps:
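Parasite: P. falciparum K1 (multidrug-resistant). Growth inhibition read by a microculture radioisotope method adapted from a published protocol. Dihydroartemisinine and mefloquine served as reference standards.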

The target in series [1] is T1, 3-hydroxy-3-methylglutaryl-coenzyme A reductase (Homo sapiens) (UniProt P04035).
T1 sequence (whole entry): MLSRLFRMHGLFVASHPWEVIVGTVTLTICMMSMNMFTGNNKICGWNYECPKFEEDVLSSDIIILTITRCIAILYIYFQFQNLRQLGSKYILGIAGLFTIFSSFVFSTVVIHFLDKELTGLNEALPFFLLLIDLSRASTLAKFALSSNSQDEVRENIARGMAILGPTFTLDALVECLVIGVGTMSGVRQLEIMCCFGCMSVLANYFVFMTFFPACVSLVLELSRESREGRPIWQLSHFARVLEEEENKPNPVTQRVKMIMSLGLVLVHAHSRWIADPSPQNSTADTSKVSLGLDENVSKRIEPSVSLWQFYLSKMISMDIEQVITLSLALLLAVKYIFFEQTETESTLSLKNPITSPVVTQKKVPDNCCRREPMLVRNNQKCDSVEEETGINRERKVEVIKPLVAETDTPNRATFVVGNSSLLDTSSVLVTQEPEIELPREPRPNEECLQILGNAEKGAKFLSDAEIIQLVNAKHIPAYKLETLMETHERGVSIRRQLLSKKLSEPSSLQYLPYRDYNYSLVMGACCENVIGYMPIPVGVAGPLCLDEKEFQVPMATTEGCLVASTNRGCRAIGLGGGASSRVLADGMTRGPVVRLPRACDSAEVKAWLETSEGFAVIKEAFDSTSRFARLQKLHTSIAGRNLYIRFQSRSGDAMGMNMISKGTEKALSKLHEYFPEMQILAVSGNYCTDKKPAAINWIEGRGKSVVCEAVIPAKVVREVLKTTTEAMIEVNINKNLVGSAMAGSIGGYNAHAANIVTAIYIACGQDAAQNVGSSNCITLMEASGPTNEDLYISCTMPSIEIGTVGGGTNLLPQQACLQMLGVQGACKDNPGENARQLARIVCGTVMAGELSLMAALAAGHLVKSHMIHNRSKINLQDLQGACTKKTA
As to the kind of experiment: Inhibition of human HMGR catalytic domain at 200 uM using HMG-CoA as substrate measured every 20 secs for 10 mins relative to control. The method, boiled down: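 Sigma HMG-CoA reductase kit, modified: 1× assay buffer, NADPH, HMG-CoA (800 μM final), test compound at 200 μM final; reaction started by adding human HMGR catalytic domain (0.6 μM final) at 37 °C. NADPH oxidation followed at 340 nm for 10 min, 20 s intervals.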

Series [2] in a line: Cytotoxicity against human KB cells by resazurin microplate assay. The format is functional, cell-based. An outline of the steps: (§1)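 KB and MCF-7 cells assayed by resazurin microplate method; positive controls ellipticine and doxorubicin for KB, doxorubicin and tamoxifen for MCF-7.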
A short description of series [3]: Cytotoxicity against African green monkey Vero cells. The format is toxicity, cell-based. The settings on record: African green monkey (Chlorocebus sabaeus). An outline of the steps:
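Vero (African green monkey kidney fibroblast) cells tested in triplicate by the Hunt et al. method; ellipticine positive control.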

Series [4] has as its target T1, 3-hydroxy-3-methylglutaryl-coenzyme A reductase (Homo sapiens). As to the kind of experiment: Binding affinity to human HMGR catalytic domain at 50 uM in presence of 800 to 3200 uM HMG-CoA as substrate measured every 20 secs for 10 mins. An outline of the steps: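 Direct-interaction test: compound at 50 μM with HMG-CoA at 800, 1600 and 3200 μM, plus NADPH and human HMGR catalytic domain at 37 °C. Activity read at 340 nm for 10 min at 20 s intervals, reported as percent inhibition versus untreated control; n = 3.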

Series [5] can be described thus: Cytotoxicity against human MCF7 cells by resazurin microplate assay. The format is functional, cell-based. The method, boiled down: as §1
In general terms: Resazurin is reduced to fluorescent resorufin, in cell work by metabolically active cells.

Series [6] concerns the target T2, 3-hydroxy-3-methylglutaryl-coenzyme A reductase (Homo sapiens, UniProt P04035).
T2 sequence (P04035 whole entry): T1 sequence (whole entry)
In words: Inhibition of human HMGR catalytic domain using 800 uM HMG-CoA as substrate measured every 20 secs for 10 mins. An outline of the steps:
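Dose-response format of the kit assay: 1× buffer, NADPH, 800 μM HMG-CoA, graded compound concentrations, human HMGR catalytic domain 0.6 μM final added to start at 37 °C.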

Series [7] deals with T1, 3-hydroxy-3-methylglutaryl-coenzyme A reductase (Homo sapiens). The settings on record: 1 uM.

For the molecule `C[C@H]1[C@@H](O)O[C@@H]2O[C@@]3(C)CC[C@H]4[C@H](C)CC[C@@H]1[C@@]24OO3` [ARTENIMOL], in the series on Plasmodium falciparum, the IC50 – broadly, the midpoint of a concentration-inhibition curve – is 0.0023 µM.
Turning to `CC[C@H](C)C(=O)O[C@H]1C[C@@H](C)C=C2C=C[C@H](C)[C@H](CC[C@@H]3C[C@@H](O)CC(=O)O3)[C@H]21` [LOVASTATIN], the inhibition (commonly the share of the control response that was lost under treatment) in series [1] came out at 42%. The IC50 was 15.6 µM in series [2] and 2.2 µM in series [3]. Besides, the outcome in series [4] was Active.
For `CC[C@H](C)C(=O)O[C@H]1C[C@@H](C)[C@H](OC(C)=O)C2=C[C@@H](OC(C)=O)[C@H](C)[C@H](CC[C@@H]3CC=CC(=O)O3)[C@H]21`, the inhibition in series [1] came to 20.4%. Moreover, the IC50 came to 19.8 µM in series [2], 8.4 µM in series [3] and 74.7 µM in series [5].
Regarding `CC[C@H](C)C(=O)O[C@H]1C[C@@H](C)C[C@@H]2C=C[C@H](C)[C@H](CC[C@@H]3CC=CC(=O)O3)[C@@H]12`, the inhibition in series [1] turned out to be 17.2%. In addition, the IC50 in series [2] is 15.2 µM; in series [3], 14.5 µM.
As for `CC[C@H](C)C(=O)O[C@H]1C[C@@H](C)[C@H](O)C2=C[C@@H](O)[C@H](C)[C@H](CC[C@@H]3CC=CC(=O)O3)[C@H]21`, the IC50 is 387 µM in series [6], 31.6 µM in series [2] and 40 µM in series [3]. The inhibition in series [1] was 50%. The outcome in series [4] was Active.
On to `COc1cccc2c1C(=O)c1c(O)c3c(c(O)c1C2=O)C[C@@](O)(C(=O)CO)C[C@@H]3O[C@H]1C[C@H](N)[C@H](O)[C@H](C)O1` [DOXORUBICIN], for which, in series [5], the IC50 is 6.75 µM.
For the molecule `O[C@@H](c1cc(C(F)(F)F)nc2c(C(F)(F)F)cccc12)[C@H]1CCCCN1` [(S,R)-MEFLOQUINE], the IC50 in the series with Plasmodium falciparum was found to be 0.0269 µM.
Molecule `CC/C(=C(\c1ccccc1)c1ccc(OCCN(C)C)cc1)c1ccccc1` [TAMOXIFEN] displayed an IC50 in series [5] of 6.99 µM.
Turning to `CC[C@H](C)C(=O)O[C@H]1C[C@@H](C)C=C2C=C[C@H](C)[C@H](CC[C@@H]3CC=CC(=O)O3)[C@H]21`, the inhibition in series [1] was determined as 8.4%. Further, the IC50 in series [2] worked out at 20.1 µM; in series [3] it was 8.1 µM; in series [5] it was 57.3 µM.
Consider `Cc1c2ccncc2c(C)c2c1[nH]c1ccccc12` [ELLIPTECINE], for which the IC50 in series [2] is 2.03 µM; in series [3] it was 1 µM.
As for `CC[C@H](C)C(=O)O[C@H]1C[C@H](O)C=C2C=C[C@H](C)[C@H](CC[C@@H](O)C[C@@H](O)CC(=O)O)[C@H]21`, in series [7], the inhibition was determined as 90.4%.
